Values after ≈ are worked out from the molar mass of the structure shown.

The first test concerns Escherichia coli. Description: Antibacterial activity against Escherichia coli 25922 after 18 to 24 hrs by tube dilution method. The test is classed as functional. The following applies: ATCC25922. The procedure, abridged: (§1)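 Tube dilution broth MIC in Mueller–Hinton broth. Strains were maintained on Mueller–Hinton agar for 24 h at 37 °C. Colonies were suspended in sterile water, adjusted to 0.5 McFarland, and added to give about 10⁵ CFU/mL final. Compounds were dissolved in 12.5% DMSO and serially diluted two-fold. Tubes were incubated 18–24 h at 37 °C. MIC was taken as the last tube with no growth.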
In turn, `CCn1c(NCC(C)C)nc2c(N)ncnc21` returned an MIC of 50 µg/mL (≈ 213 µM).

As to `CN1CCN(Nc2ncnc3c2ncn3C2CCCC2)CC1`, the MIC was found to be 50 µg/mL (≈ 166 µM).

In turn, `COc1ccc(CNc2ncnc3c2ncn3C2CCCC2)c(OC)c1` returned an MIC of 25 µg/mL (≈ 70.7 µM).

`Fc1ccc(CNc2ncnc3c2ncn3C2CCCC2)cc1` came in with an MIC of 50 µg/mL (≈ 161 µM).

Molecule `c1ccc(NCCNc2ncnc3c2ncn3C2CCCC2)cc1` came in with an MIC of 50 µg/mL (≈ 155 µM).

For the molecule `C1=CC(CCNc2ncnc3c2ncn3C2CCCC2)CCC1` (stereo unspecified), the MIC worked out at 25 µg/mL (≈ 80.3 µM).

As for `Clc1ccc(CNc2ncnc3c2ncn3C2CCCC2)c(Cl)c1`, the MIC stood at 50 µg/mL (≈ 138 µM).

For `Clc1ccc(CNc2ncnc3c2ncn3C2CCCC2)cc1`, the MIC was found to be 50 µg/mL (≈ 153 µM).

Molecule `CCNc1nc2c(N)ncnc2n1C1CCCC1` registered an MIC of 50 µg/mL (≈ 203 µM).

`Fc1ccc(CNc2ncnc3c2ncn3C2CCCC2)c(F)c1` yielded an MIC of 50 µg/mL (≈ 152 µM).

On to `C1=CC(CCNc2ncnc3[nH]cnc23)CCC1` (stereo unspecified), for which the MIC is 25 µg/mL (≈ 103 µM).

A further test concerns Staphylococcus aureus. Description: Antibacterial activity against methicillin-resistant Staphylococcus aureus […] after 18 to 24 hrs by tube dilution method. The test is classed as functional.
Conditions: not given
Summed up:
(§2)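 Two-fold broth tube dilution in Mueller–Hinton broth. Strains kept on Mueller–Hinton agar for 24 h at 37 °C. Colonies suspended in sterile water and adjusted to 0.5 McFarland, giving a final inoculum of about 10⁵ CFU/mL. Compounds dissolved in 12.5% DMSO at 200 µg/mL and serially diluted to 0.19 µg/mL. Incubated 18–24 h at 37 °C. MIC taken as the last tube with no growth.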
Take `CCn1c(NCC(C)C)nc2c(N)ncnc21`: the MIC stood at 50 µg/mL (≈ 213 µM).

`CN1CCN(Nc2ncnc3c2ncn3C2CCCC2)CC1`: the MIC was 50 µg/mL (≈ 166 µM).

`COc1ccc(CNc2ncnc3c2ncn3C2CCCC2)c(OC)c1` yielded an MIC of 50 µg/mL (≈ 141 µM).

`Fc1ccc(CNc2ncnc3c2ncn3C2CCCC2)cc1` returned an MIC of 25 µg/mL (≈ 80.3 µM).

Take `c1ccc(NCCNc2ncnc3c2ncn3C2CCCC2)cc1`: the MIC amounted to 50 µg/mL (≈ 155 µM).

On to `C1=CC(CCNc2ncnc3c2ncn3C2CCCC2)CCC1` (stereo unspecified), for which the MIC came to 25 µg/mL (≈ 80.3 µM).

Turning to `Clc1ccc(CNc2ncnc3c2ncn3C2CCCC2)c(Cl)c1`, the MIC amounted to 25 µg/mL (≈ 69 µM).

In turn, `Clc1ccc(CNc2ncnc3c2ncn3C2CCCC2)cc1` had an MIC of 6.25 µg/mL (≈ 19.1 µM).

Regarding `CCNc1nc2c(N)ncnc2n1C1CCCC1`, the MIC was determined as 50 µg/mL (≈ 203 µM).

For the molecule `Fc1ccc(CNc2ncnc3c2ncn3C2CCCC2)c(F)c1`, the MIC amounted to 50 µg/mL (≈ 152 µM).

Molecule `C1=CC(CCNc2ncnc3[nH]cnc23)CCC1` (stereo unspecified) registered an MIC of 50 µg/mL (≈ 205 µM).

Another test deals with Bacillus subtilis. As to the kind of experiment: Antibacterial activity against Bacillus subtilis 6633 after 18 to 24 hrs by tube dilution method. The test is classed as functional.
Conditions: not given
Summed up:
as §1
Consider `O=C(O)c1cn(C2CC2)c2cc(N3CCNCC3)c(F)cc2c1=O` [CIPROFLOXACIN], for which the MIC came to 0.19 µg/mL (≈ 0.573 µM).

Regarding `CCn1c(NCC(C)C)nc2c(N)ncnc21`, the MIC was found to be 50 µg/mL (≈ 213 µM).

For `CN1CCN(Nc2ncnc3c2ncn3C2CCCC2)CC1`, the MIC was 25 µg/mL (≈ 82.9 µM).

For the molecule `COc1ccc(CNc2ncnc3c2ncn3C2CCCC2)c(OC)c1`, the MIC worked out at 25 µg/mL (≈ 70.7 µM).

`Fc1ccc(CNc2ncnc3c2ncn3C2CCCC2)cc1` gave an MIC of 25 µg/mL (≈ 80.3 µM).

With `c1ccc(NCCNc2ncnc3c2ncn3C2CCCC2)cc1`, the MIC is 25 µg/mL (≈ 77.5 µM).

For `C1=CC(CCNc2ncnc3c2ncn3C2CCCC2)CCC1` (stereo unspecified), the MIC worked out at 50 µg/mL (≈ 161 µM).

Molecule `Clc1ccc(CNc2ncnc3c2ncn3C2CCCC2)c(Cl)c1` gave an MIC of 25 µg/mL (≈ 69 µM).

`Clc1ccc(CNc2ncnc3c2ncn3C2CCCC2)cc1`: the MIC is 25 µg/mL (≈ 76.3 µM).

For `CCNc1nc2c(N)ncnc2n1C1CCCC1`, the MIC stood at 50 µg/mL (≈ 203 µM).

`Fc1ccc(CNc2ncnc3c2ncn3C2CCCC2)c(F)c1`: the MIC came to 50 µg/mL (≈ 152 µM).

Consider `C1=CC(CCNc2ncnc3[nH]cnc23)CCC1` (stereo unspecified), for which the MIC turned out to be 25 µg/mL (≈ 103 µM).

The test system of a further test is Staphylococcus aureus. Description: Antibacterial activity against methicillin-resistant Staphylococcus aureus isolate after 18 to 24 hrs by tube dilution method. The test is classed as functional.
Conditions: not given
The procedure, abridged:
as §2
For `O=C(O)c1cn(C2CC2)c2cc(N3CCNCC3)c(F)cc2c1=O` [CIPROFLOXACIN], the MIC was 12.5 µg/mL (≈ 37.7 µM).

Turning to `CCn1c(NCC(C)C)nc2c(N)ncnc21`, the MIC turned out to be 50 µg/mL (≈ 213 µM).

The molecule `CN1CCN(Nc2ncnc3c2ncn3C2CCCC2)CC1` had an MIC of 50 µg/mL (≈ 166 µM).

As to `COc1ccc(CNc2ncnc3c2ncn3C2CCCC2)c(OC)c1`, the MIC was determined as 50 µg/mL (≈ 141 µM).

`Fc1ccc(CNc2ncnc3c2ncn3C2CCCC2)cc1`: the MIC is 25 µg/mL (≈ 80.3 µM).

Take `c1ccc(NCCNc2ncnc3c2ncn3C2CCCC2)cc1`: the MIC came to 50 µg/mL (≈ 155 µM).

Regarding `C1=CC(CCNc2ncnc3c2ncn3C2CCCC2)CCC1` (stereo unspecified), the MIC worked out at 25 µg/mL (≈ 80.3 µM).

Take `Clc1ccc(CNc2ncnc3c2ncn3C2CCCC2)c(Cl)c1`: the MIC turned out to be 50 µg/mL (≈ 138 µM).

In turn, `Clc1ccc(CNc2ncnc3c2ncn3C2CCCC2)cc1` gave an MIC of 6.25 µg/mL (≈ 19.1 µM).

In turn, `CCNc1nc2c(N)ncnc2n1C1CCCC1` displayed an MIC of 50 µg/mL (≈ 203 µM).

`Fc1ccc(CNc2ncnc3c2ncn3C2CCCC2)c(F)c1`: the MIC was 50 µg/mL (≈ 152 µM).

`C1=CC(CCNc2ncnc3[nH]cnc23)CCC1` (stereo unspecified) displayed an MIC of 50 µg/mL (≈ 205 µM).

Another test deals with Staphylococcus aureus. As to the kind of experiment: Antibacterial activity against Staphylococcus aureus ATCC 25923 after 18 to 24 hrs by tube dilution method. The test is classed as functional.
Conditions: not given
The procedure, abridged: as §2
In the case of `O=C(O)c1cn(C2CC2)c2cc(N3CCNCC3)c(F)cc2c1=O` [CIPROFLOXACIN], the MIC is 0.78 µg/mL (≈ 2.35 µM).

`CCn1c(NCC(C)C)nc2c(N)ncnc21` displayed an MIC of 50 µg/mL (≈ 213 µM).

Molecule `CN1CCN(Nc2ncnc3c2ncn3C2CCCC2)CC1` returned an MIC of 50 µg/mL (≈ 166 µM).

Take `COc1ccc(CNc2ncnc3c2ncn3C2CCCC2)c(OC)c1`: the MIC was found to be 50 µg/mL (≈ 141 µM).

For `Fc1ccc(CNc2ncnc3c2ncn3C2CCCC2)cc1`, the MIC worked out at 25 µg/mL (≈ 80.3 µM).

For `c1ccc(NCCNc2ncnc3c2ncn3C2CCCC2)cc1`, the MIC was determined as 50 µg/mL (≈ 155 µM).

Regarding `C1=CC(CCNc2ncnc3c2ncn3C2CCCC2)CCC1` (stereo unspecified), the MIC was determined as 12.5 µg/mL (≈ 40.1 µM).

Turning to `Clc1ccc(CNc2ncnc3c2ncn3C2CCCC2)c(Cl)c1`, the MIC turned out to be 12.5 µg/mL (≈ 34.5 µM).

As for `Clc1ccc(CNc2ncnc3c2ncn3C2CCCC2)cc1`, the MIC was determined as 12.5 µg/mL (≈ 38.1 µM).

`CCNc1nc2c(N)ncnc2n1C1CCCC1` had an MIC of 25 µg/mL (≈ 101 µM).

`Fc1ccc(CNc2ncnc3c2ncn3C2CCCC2)c(F)c1`: the MIC was 50 µg/mL (≈ 152 µM).

`C1=CC(CCNc2ncnc3[nH]cnc23)CCC1` (stereo unspecified) gave an MIC of 50 µg/mL (≈ 205 µM).

In another test the test system is Candida albicans. As to the kind of experiment: microbe, parasite or virus in culture. The test is classed as functional.
Conditions: not given
In the case of `Clc1ccc(COC(Cn2ccnc2)c2ccc(Cl)cc2Cl)c(Cl)c1` (stereo unspecified) [MICONAZOLE], the MIC is 3.12 µg/mL (≈ 7.5 µM).

Consider `CCn1c(NCC(C)C)nc2c(N)ncnc21`, for which the MIC was determined as 25 µg/mL (≈ 107 µM).

In turn, `CN1CCN(Nc2ncnc3c2ncn3C2CCCC2)CC1` displayed an MIC of 25 µg/mL (≈ 82.9 µM).

The molecule `COc1ccc(CNc2ncnc3c2ncn3C2CCCC2)c(OC)c1` came in with an MIC of 12.5 µg/mL (≈ 35.4 µM).

Molecule `Fc1ccc(CNc2ncnc3c2ncn3C2CCCC2)cc1` returned an MIC of 3.12 µg/mL (≈ 10 µM).

As for `c1ccc(NCCNc2ncnc3c2ncn3C2CCCC2)cc1`, the MIC is 12.5 µg/mL (≈ 38.8 µM).

As for `C1=CC(CCNc2ncnc3c2ncn3C2CCCC2)CCC1` (stereo unspecified), the MIC turned out to be 12.5 µg/mL (≈ 40.1 µM).

`Clc1ccc(CNc2ncnc3c2ncn3C2CCCC2)c(Cl)c1` displayed an MIC of 6.25 µg/mL (≈ 17.3 µM).

`Clc1ccc(CNc2ncnc3c2ncn3C2CCCC2)cc1` gave an MIC of 12.5 µg/mL (≈ 38.1 µM).

As for `Clc1ccc(CO/N=C(\Cn2ccnc2)c2ccc(Cl)cc2Cl)c(Cl)c1` [OXICONAZOLE], the MIC was 6.25 µg/mL (≈ 14.6 µM).

Consider `CCNc1nc2c(N)ncnc2n1C1CCCC1`, for which the MIC worked out at 6.25 µg/mL (≈ 25.4 µM).

Take `Fc1ccc(CNc2ncnc3c2ncn3C2CCCC2)c(F)c1`: the MIC stood at 25 µg/mL (≈ 75.9 µM).

`C1=CC(CCNc2ncnc3[nH]cnc23)CCC1` (stereo unspecified) returned an MIC of 6.25 µg/mL (≈ 25.7 µM).

The values are drawn from ChEMBL document CHEMBL1136859, “Synthesis and antimicrobial evaluation of some new substituted purine derivatives” (2009).
